Experimental findings from ChEMBL document CHEMBL4433221, “Novel Sustainable-by-Design HDAC Inhibitors for the Treatment of Alzheimer's Disease” (ACS Med Chem Lett, 2019) are described below.

Each structure is given as a SMILES string. Activity calls are given as the source filed them. No cut-off for these calls is given here.

Assay [1] concerns the target T1, Protein deacetylase HDAC6 (Homo sapiens) (UniProt Q9UBN7).
T1 sequence (whole entry): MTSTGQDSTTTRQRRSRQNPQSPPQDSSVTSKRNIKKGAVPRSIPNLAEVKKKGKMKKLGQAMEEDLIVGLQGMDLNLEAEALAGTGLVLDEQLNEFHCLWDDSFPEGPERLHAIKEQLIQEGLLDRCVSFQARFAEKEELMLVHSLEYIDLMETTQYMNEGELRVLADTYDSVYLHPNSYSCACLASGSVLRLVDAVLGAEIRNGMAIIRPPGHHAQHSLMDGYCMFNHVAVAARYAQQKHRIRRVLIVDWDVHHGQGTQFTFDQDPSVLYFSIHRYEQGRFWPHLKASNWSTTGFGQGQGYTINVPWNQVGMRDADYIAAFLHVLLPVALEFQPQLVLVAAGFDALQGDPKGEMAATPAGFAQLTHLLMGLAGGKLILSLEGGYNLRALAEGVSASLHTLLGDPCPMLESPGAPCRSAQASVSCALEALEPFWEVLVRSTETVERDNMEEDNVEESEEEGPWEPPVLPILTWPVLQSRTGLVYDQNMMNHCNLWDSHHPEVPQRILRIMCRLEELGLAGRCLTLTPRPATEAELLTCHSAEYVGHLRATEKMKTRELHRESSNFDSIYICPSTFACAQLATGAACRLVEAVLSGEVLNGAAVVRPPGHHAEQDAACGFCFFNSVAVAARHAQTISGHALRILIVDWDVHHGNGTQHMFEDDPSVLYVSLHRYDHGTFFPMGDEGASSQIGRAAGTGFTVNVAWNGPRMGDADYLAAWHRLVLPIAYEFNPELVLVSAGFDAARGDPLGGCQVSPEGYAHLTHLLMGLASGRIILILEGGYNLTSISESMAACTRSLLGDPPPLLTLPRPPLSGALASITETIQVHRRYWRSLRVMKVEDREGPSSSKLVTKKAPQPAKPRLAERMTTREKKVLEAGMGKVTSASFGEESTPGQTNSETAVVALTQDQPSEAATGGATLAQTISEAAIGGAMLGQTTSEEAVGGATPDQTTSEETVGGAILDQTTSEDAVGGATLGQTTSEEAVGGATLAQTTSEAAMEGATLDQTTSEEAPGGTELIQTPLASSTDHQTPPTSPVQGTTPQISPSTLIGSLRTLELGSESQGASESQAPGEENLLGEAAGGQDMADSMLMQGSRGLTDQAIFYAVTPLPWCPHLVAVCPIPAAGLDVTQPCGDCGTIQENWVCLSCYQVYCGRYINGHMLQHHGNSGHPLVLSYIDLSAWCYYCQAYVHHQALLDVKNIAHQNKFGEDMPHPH
In words: Inhibition of human recombinant HDAC6 using fluorogenic peptide p53 residues 379-382 (RHKK(Ac)AMC) as residues at 10 uM by fluorescence method. The gist of the method: (§1)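 Selectivity profile across HDAC isoforms 1–11 at a single concentration of 10 μM, run in duplicate.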

Assay [2] deals with T2, Histone deacetylase 8 (Homo sapiens) (UniProt Q9BY41).
T2 sequence (whole entry): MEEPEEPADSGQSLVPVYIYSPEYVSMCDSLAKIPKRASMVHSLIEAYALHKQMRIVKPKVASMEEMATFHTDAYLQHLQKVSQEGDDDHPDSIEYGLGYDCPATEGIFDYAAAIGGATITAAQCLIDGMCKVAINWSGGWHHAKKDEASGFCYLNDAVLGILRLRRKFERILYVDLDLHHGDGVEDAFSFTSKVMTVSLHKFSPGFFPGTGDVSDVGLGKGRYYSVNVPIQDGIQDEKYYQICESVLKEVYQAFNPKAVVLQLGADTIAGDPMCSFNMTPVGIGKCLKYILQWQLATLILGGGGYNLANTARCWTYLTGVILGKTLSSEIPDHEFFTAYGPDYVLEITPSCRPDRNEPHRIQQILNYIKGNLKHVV
Description: Inhibition of human recombinant HDAC8 using fluorogenic peptide p53 residues 379-382 (RHK(Ac)K(Ac)AMC) as residues at 10 uM by fluorescence method. An outline of the steps:
as §1

Assay [3] deals with Histone deacetylase 9 (Homo sapiens) (UniProt Q9UKV0). Description: Inhibition of human recombinant HDAC9 using fluorogenic trifluoroacetyl lysine as substrate at 10 uM by fluorescence method. An outline of the steps: as §1
For assay [4], the target named is T3, Histone deacetylase 11 (Homo sapiens) (UniProt Q96DB2).
T3 sequence (whole entry): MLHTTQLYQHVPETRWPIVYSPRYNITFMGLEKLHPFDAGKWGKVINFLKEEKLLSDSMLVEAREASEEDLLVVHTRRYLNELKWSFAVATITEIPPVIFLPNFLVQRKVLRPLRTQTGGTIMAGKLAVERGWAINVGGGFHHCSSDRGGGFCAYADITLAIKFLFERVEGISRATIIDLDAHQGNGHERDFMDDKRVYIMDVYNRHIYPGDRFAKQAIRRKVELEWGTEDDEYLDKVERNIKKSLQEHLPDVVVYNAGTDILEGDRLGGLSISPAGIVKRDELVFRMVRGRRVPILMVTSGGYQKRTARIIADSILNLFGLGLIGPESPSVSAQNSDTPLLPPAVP
Description: Inhibition of human recombinant HDAC11 using fluorogenic trifluoroacetyl lysine as substrate at 10 uM by fluorescence method. The gist of the method: as §1

The target of assay [5] is Histone deacetylase (Mus musculus) (UniProt Q8VH37+Q9Z2V6+Q9Z2V5+O09106+Q8C2B3+P70288+O88895+Q91WA3+Q99N13+Q6NZM9+Q6P3E7). The conditions noted are these: at 5 to 25 µM.

Chain of Histone deacetylase 9 (Homo sapiens) (Q9UKV0 whole entry): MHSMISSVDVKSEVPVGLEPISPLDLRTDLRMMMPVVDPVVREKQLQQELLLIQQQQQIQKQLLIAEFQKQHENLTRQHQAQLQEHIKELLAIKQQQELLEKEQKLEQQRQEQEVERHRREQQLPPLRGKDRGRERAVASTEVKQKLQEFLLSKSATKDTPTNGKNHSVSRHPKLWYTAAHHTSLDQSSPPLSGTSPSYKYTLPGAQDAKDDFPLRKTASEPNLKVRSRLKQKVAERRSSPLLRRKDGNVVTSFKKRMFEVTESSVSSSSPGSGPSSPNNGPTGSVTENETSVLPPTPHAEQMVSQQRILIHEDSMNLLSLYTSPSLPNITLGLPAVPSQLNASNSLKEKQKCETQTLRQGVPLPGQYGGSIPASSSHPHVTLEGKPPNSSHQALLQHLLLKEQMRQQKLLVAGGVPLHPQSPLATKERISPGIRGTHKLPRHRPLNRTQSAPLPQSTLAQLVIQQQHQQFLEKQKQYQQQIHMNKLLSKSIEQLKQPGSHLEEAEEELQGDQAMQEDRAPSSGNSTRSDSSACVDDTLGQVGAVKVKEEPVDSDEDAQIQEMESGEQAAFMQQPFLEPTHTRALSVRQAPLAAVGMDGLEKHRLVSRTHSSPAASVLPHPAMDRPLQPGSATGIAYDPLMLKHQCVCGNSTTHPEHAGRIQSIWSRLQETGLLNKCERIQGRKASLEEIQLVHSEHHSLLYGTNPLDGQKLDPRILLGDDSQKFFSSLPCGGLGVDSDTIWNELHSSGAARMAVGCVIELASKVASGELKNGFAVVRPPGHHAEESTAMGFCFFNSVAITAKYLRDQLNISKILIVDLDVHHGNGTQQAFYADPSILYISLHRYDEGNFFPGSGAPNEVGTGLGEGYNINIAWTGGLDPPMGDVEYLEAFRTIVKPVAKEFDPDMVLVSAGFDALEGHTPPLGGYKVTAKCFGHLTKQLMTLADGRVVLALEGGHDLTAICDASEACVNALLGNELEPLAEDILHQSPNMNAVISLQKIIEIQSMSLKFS

On to `COc1cccc(CCCCCCCC(=O)NO)c1`, for which the inhibition entry in assay [1] and in assay [5] was “Active” each time. The inhibition entry in assay [2], in assay [3] and in assay [4] was “inactive” each time.
`COC(=O)c1c(CCCCCCCC(=O)NO)cccc1OC`: the inhibition result in assay [1] and in assay [5] was “Active” throughout. Moreover, the inhibition result in assay [2], in assay [3] and in assay [4] was “inactive” throughout.
